# An excerpt weighted towards active compounds, which were near 6.8% of everything screened.
# HSF1 inh: HSF1 inhibition. AID 2098. hit rate 0.77% among 300,000. NIH3T3-HGL HSE-luciferase, MG132-induced, luminescence 8 h; active compounds read low. activity change, negative = inhibition, % at 7.5 µM (by protocol);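 active means more than half of replicate wells show activity change below -50%, luminescence cut by over half; inconclusive means some wells, but at most half, below -50%; inactive means no replicate well below -50%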;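 further: luciferase reports HSF-1 transcriptional activity via heat shock element; 0% = median of DMSO wells and -100% = zero luminescence signal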
# HSF-1 act: increases HSF-1 driven luciferase reporter signal. NIH3T3-HGL HSF-1 luciferase reporter, MG132, 8 h; 100% = twice DMSO control signal. hit rate 1.7% among 300,000. activation, % at 9 µM;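 active means mean replicate activation of at least 50% with a set share of replicates each reaching 50%; inconclusive means only one of those two conditions met; inactive means mean below 50% and too few replicates reaching it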;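 further: 0% = median of the neutral control wells and 100% = twice that signal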
# ALR inh: inhibitors of human sulfhydryl oxidase ALR; inhibition, % (concentration not given with the values); purified ALR, DTT oxidation, H2O2 HRP-luminol luminescence; hit rate 3.8% among 290,000; P55789;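 active means mean replicate inhibition above about 79%, with every replicate also reaching it, limit read from the data; inconclusive means only one of the two criteria met; inactive means mean below limit and not every replicate reaching it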
# Target sequence (P55789 whole entry, looked up): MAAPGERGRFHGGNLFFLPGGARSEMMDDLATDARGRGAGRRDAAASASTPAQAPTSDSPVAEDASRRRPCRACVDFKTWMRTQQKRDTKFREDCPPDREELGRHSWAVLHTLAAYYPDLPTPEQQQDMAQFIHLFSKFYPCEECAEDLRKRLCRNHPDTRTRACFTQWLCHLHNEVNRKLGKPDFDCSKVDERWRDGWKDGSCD
# PHOSPHO1 inh: blocks human PHOSPHO1 phosphatase activity. Q8TCT1. recombinant PHOSPHO1, absorbance phosphatase assay. inhibition, % at 13.3 µM. hit rate 1.1% among 290,000; in the data active means inhibition above about 60%
# Target sequence (Q8TCT1 whole entry, looked up): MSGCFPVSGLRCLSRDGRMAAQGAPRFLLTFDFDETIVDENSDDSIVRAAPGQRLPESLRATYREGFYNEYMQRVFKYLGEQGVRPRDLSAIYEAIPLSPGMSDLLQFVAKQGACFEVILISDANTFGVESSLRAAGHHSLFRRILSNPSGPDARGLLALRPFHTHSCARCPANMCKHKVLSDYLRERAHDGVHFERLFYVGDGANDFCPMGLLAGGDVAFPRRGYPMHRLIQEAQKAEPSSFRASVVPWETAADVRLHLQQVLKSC
# AI-2 QS modul: modulates the Vibrio harveyi AI-2 quorum sensing system; hit rate 0.4% among 300,000; Vibrio harveyi JMH597 AI-2 luminescence/OD600 ratio, 9 h; active compounds read low; strain lacks LuxN and CqsS sensors; 0 = neutral-control median; activity change, % at 7.5 µM; in the data active means activity change below about -75%, passing the limit was not always enough; inconclusive means no clear call, values can overlap the other calls;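 further: luminescence divided by OD600 gain over 9 h not by final OD600 alone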
# core dimer inh: blocks dimerization of HCV core protein; TR-FRET GST/Flag-core106 dimerization, 1536-well; inhibition, % at 5 µM; hit rate 0.33% among 300,000;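 active means inhibition above the mean of all tested compounds plus 3 SD, set per screening campaign, cut at about 45% in these data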
#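 Assay system: Tagged HCV core106 pair (GST and Flag) | Buffer or medium: KF-containing HEPES buffer, pH 7.45, DTT, CHAPS, BSA | Also added: Eu donor and XL665 acceptor anti-tag antibodies | Dosing: One concentration, 5 µM, in 0.5% DMSO | Timing: 4 h at 22.5 °C | Technique: TR-FRET 671 and 617 nm emission | Repeats: Singlicate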
# The depositor's hits bear a star; ? = inconclusive; . = no result given.
SMILES,HSF1 inh,HSF-1 act,ALR inh,PHOSPHO1 inh,AI-2 QS modul,core dimer inh
CC(C(=O)Nc1ccc(O)cc1)c1cccc(C(=O)c2ccccc2)c1 (stereo not drawn),-1.8,0.4,98.6*,14.8,23.7,3.6
O=c1c2[nH]cnc2n(-c2cccc(F)c2)c(=O)n1Cc1ccccc1,7.8,-1.0,2.2,42.0,7.3,4.1
CC(=O)c1cn(-c2ccc(Cl)cc2)c(=O)n(Cc2ccc(Br)cc2)c1=O,-2.2,0.6,0.8,12.4,10.4,5.4
Cc1ccccc1OCCCC(=O)Nc1ccc2c(c1)OCO2,4.1,-14.0,97.8*,-7.3,38.3,5.7
CC(Sc1nc2ccc(Br)cc2[nH]1)C(=O)O (stereo not drawn),7.2,2.1,-0.8,23.3,15.5,4.1
Cc1ccc(-c2cc(C(=O)NCCc3ccc(S(N)(=O)=O)cc3)c3ccccc3n2)cc1,11.0,20.6,-19.2,46.4,-2.9,-4.1
O=C(COC(=O)c1cc2c(s1)CCC2)Nc1ccc(F)cc1,-8.7,5.7,-37.0,4.5,24.3,50.1*
COc1cccc(C(=O)N2CCN=C2SC)c1,-5.3,-0.8,4.1,31.7,23.0,-1.5
CCCCNC(=O)c1ccc2c(SCC(=O)O)c3c(nc2c1)CCCC3,-7.2,11.9,.,-9.8,20.1,6.6
O=C(Cc1cccs1)N1CCN=C1SCc1ccccc1F,1.7,12.1,99.2*,11.2,17.2,-1.3
NS(=O)(=O)c1cccc(NC(=O)COC(=O)CN2C(=O)C3CC=CCC3C2=O)c1 (stereo not drawn),-4.2,-2.6,-5.8,20.5,18.1,-3.7
COc1ccc(C(=O)NCCS(=O)(=O)N2CCCC2)cc1,-0.9,4.8,-4.2,.,10.9,-1.1
COCCCN1C(=O)C(=O)/C(=C(/O)c2ccc(S(=O)(=O)N3CCOCC3)cc2)C1c1ccc(C(C)C)cc1 (stereo not drawn),-0.7,-1.8,2.8,18.1,27.6,1.7
COC(=O)c1sc(S(=O)(=O)NCCCN(C)C)c(C(=O)OC)c1C,-6.2,15.5,-5.2,79.8*,12.6,0.2
COc1ccc(/C(N)=N/OC(=O)CSc2ccccc2)cc1OC,58.7,61.5*,-10.9,1.0,22.8,-2.4
O=C(NCC(c1cccnc1)N1CCN(c2ccc(F)cc2)CC1)OCc1ccccc1 (stereo not drawn),-7.2,11.6,63.9,14.6,?,-5.8
CCCC(=O)Nc1ccc(-c2nc3ncccc3o2)cc1,9.6,0.6,3.5,-2.7,7.9,.
CN1CCN(c2nc(N3CCN(c4ccccc4)CC3)ncc2F)CC1,-8.5,14.1,99.1*,-26.6,-0.8,-1.3
CN1CCN(NC(=O)c2cccc(C(F)(F)F)c2)CC1,.,.,35.7,18.8,17.1,0.3
COc1ccc(NC(=O)CSC2=C(C#N)C(c3ccco3)C3=C(CCCC3=O)N2)c(OC)c1 (stereo not drawn),16.2,49.8,13.4,19.3,11.6,0.7
O=C(CCc1nnc(CCCc2ccccc2)o1)NC(C1CC1)C1CC1,34.7,64.9*,.,12.5,26.5,-1.9
O=C(NCC(c1ccco1)N1CCc2ccccc21)c1ccccc1F (stereo not drawn),2.0,5.4,98.5*,.,29.9,8.3
COc1ccc(/C=N/NC(=O)c2cc(-c3cccn3C)n[nH]2)cc1OC,?,-67.5,.,2.3,108.3,3.3
CCOC(=O)C1(Cc2cccc(Cl)c2)CCCN(C(=O)c2ccc(COC)s2)C1 (stereo not drawn),2.2,17.6,-6.4,17.4,26.6,5.0
COc1ccc(C(=O)NCCCN2CCCC2=O)cc1,-2.6,-0.3,-2.9,12.1,19.1,-1.7
SMILES,HSF1 inh,HSF-1 act,ALR inh,PHOSPHO1 inh,AI-2 QS modul,core dimer inh
Fc1ccc(-c2nc3cnccn3c2NC2CCCC2)cc1,0.1,24.6,99.3*,40.7,16.4,2.2
O=C(CCNC(=O)Cn1ccc2ccccc2c1=O)NCCc1ccccc1Cl,5.9,5.4,11.5,-5.2,20.8,-0.9
COC(=O)/C(=C\Nc1ccccc1N)c1ncc(C(F)(F)F)cc1Cl,86.6,137.8*,4.6,4.2,0.1,-3.1
COc1ccc(C2=NN(c3ccccc3)C(c3cn(CCC(=O)O)nc3-c3ccccc3)C2)cc1 (stereo not drawn),7.4,-10.1,94.4*,6.6,8.1,19.1
Cc1ccc(C(=O)NCC(c2ccco2)N2CCc3ccccc32)cc1 (stereo not drawn),14.7,20.9,77.0*,.,20.7,0.4
COc1ccc(N2Cc3cccc(C(=O)O)c3C2=O)cc1,-7.2,-15.6,3.8,8.6,5.6,48.3*
Nc1ncnc2nc(N3CCN(C(=O)c4ccccc4)CC3)[nH]c12,-72.6*,-80.2,19.5,3.3,23.3,0.1
COC(=O)C1=C(C)NC(=O)/C1=C\N(C)C,-3.4,-5.2,-0.3,-12.3,-8.1,-5.1
NC(=O)C1CCN(C(=O)CSc2nc3ccccc3s2)CC1,-5.4,3.1,97.8*,3.2,7.6,-0.8
O=c1c2ccccc2nc(SCc2cn3ccsc3n2)n1-c1ccccc1,39.1,64.6*,9.3,16.1,48.5,9.6
CCOc1ccccc1N1CCN(Cc2cnc(-c3ccccc3)[nH]2)CC1,-6.7,11.6,37.8,2.6,10.5,-1.0
Oc1ccc(Oc2ncc(Cl)cc2Cl)cc1,1.1,5.4,99.1*,3.7,14.8,-1.8
CCOC(=O)N1CCC(NC(=O)CSCc2nc(-c3cccc(OC)c3)oc2C)CC1,22.5,39.7,99.2*,6.3,10.4,3.3
C=CCn1c(-c2cccc(Cl)c2)n[nH]c1=S,4.6,20.8,?,97.5*,19.4,2.7
CCn1c(=O)c(=O)[nH]c2cc(C(=O)N(C)Cc3ccc(OC)c(F)c3)ccc21,2.5,9.1,-8.7,26.5,0.9,4.8
COC(=O)c1ccc(C(=O)OC)c(-n2c(=O)c3ccccc3c3ccccc3c2=O)c1,52.8,77.7*,2.4,-6.2,18.6,-0.6
Cc1ccc(/C=[N+](\[O-])c2ccc(N(C)C)cc2)c2nsnc12,-57.0*,-61.0,.,11.2,19.5,.
CC(=O)Nc1ccc(C(=O)OCC(=O)Nc2ccccc2Sc2ccccc2)cc1,-8.6,7.9,-2.5,-6.9,33.7,3.6
O=C(NCCN1CCOCC1)c1ccc2c(c1)N(Cc1ccc(F)cc1)C(=O)CS2,-4.0,-5.3,-13.6,-10.0,19.1,-13.4
CC(C)(C)NC(=O)NC(=O)CN1CCN(c2cccc(Cl)c2)CC1,-2.4,-11.1,.,5.0,17.8,-1.1
CC1CCCN(S(=O)(=O)c2cc3c4c(c2)CCN4C(=O)CC3)C1 (stereo not drawn),0.9,3.8,3.4,.,28.6,7.3
COc1cc(C(=O)NCC(=O)OCc2ccc(F)cc2)cc(OC)c1OC,.,.,0.2,.,.,.
CCCn1c(SCC(=O)Nc2cc(S(=O)(=O)N3CCOCC3)ccc2OC)n[nH]c1=O,-5.7,-3.4,-9.0,-4.0,9.0,-2.3

# Screens: PubChem BioAssay, several laboratories
